The series has as its system MS2 coat protein. The series is described as follows: apparent Kd, MS2 coat protein; higher = weaker binding; RNA-MaP array; FMN 200 µM where present. An outline of the steps:
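Binding was read on Illumina sequencing-chip clusters where stalled E. coli RNA polymerase had transcribed each design. A titration of SNAP-549-labelled MS2 coat protein began at 0.7 or 1.5 nM and doubled to 3 µM, once without ligand and once with constant ligand, in 100 mM Tris-HCl pH 7.5, 80 mM KCl, 4 mM MgCl2, BSA, DTT, yeast tRNA and Tween-20. The apparent Kd is the median of filtered per-cluster binding-curve fits, based on green signal normalised to red-channel RNA signal and control-cluster median Fmax.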

[1] abbreviates: designed as: OFF switch for flavin mononucleotide, no ligand.
The mark [2] stands for this setting: ligand present: flavin mononucleotide, designed as: OFF switch for flavin mononucleotide.
Setting [3] is: designed as: ON switch for flavin mononucleotide, no ligand.
The mark [4] stands for this setting: ligand present: flavin mononucleotide, designed as: ON switch for flavin mononucleotide.

The record followed here is the EternaBench riboswitch data.

What is called apparent Kd is the concentration giving half-maximal binding under the conditions of the assay.

“CACAAGAAAGUCGAAGGUUGAAGUAGAAGGUUUAUAACAUGACAUGAGGAUCACCCAUGUGCCAAGAAGGAUAUGCUUUAAUCG”: the “apparent Kd” value reads like this: under setting [1], 0.0114 µM; under setting [2], 0.00943 µM.
Taken in the same sequence, the figures for “AAAUCCGCUGAGGAUAUCAUGACUGAGAGGUCAUGAGAAGGCGGUACAUGAGGAUCACCCAUGUCUAUGGGCAA” were 0.492 µM and 0.454 µM.
Taken in the same sequence, the figures for “GUCAGCUCGUGAGGAUAUACAACACUGCUUCGGCAGUGUAUUAAGAUCACAUGAGGAUCACCCAUGUAGAAGGCAUGAGCUGAU” were 0.0149 µM and 0.297 µM.
Take “UCAUUUACCACAGGAUAUAUUCAUAUACAGUUGUUUGGCUCUUACAUAUUAAUAGAAGGGUGCAACAUGAGGAUCACCCAUGUA”: the “apparent Kd” value by setting is: under setting [3], 0.274 µM; under setting [4], 0.191 µM.
Take “AUUUUAAAGGGAGGAUAUACAUGAGGAUCACCCAUGUAAACAUGAGGAUCACCCUUGUAAACAAUGUAGAAGGCCUAAAUCUAU”: the “apparent Kd” value reads like this: under setting [1], 0.013 µM; under setting [2], 0.0161 µM.
Take “AGUAGAUCAGGAUAUACAUAAAUGAUAAUUAUGUACCUAAUACAUGAGGAUCACCCAUGUAGAAGGGAUCUACA”: the “apparent Kd” value by setting is: under setting [1], 0.0149 µM; under setting [2], 0.0179 µM.
In the case of “UGUCGGAGCAGAGGAUAUGACAUGAGGAUCACCCAUGUAUGAACCAAUAGCUGGAAACAGCAAUGUAAGAAGGCUGCUCCGACA”, the “apparent Kd” value under setting [1] was determined as 0.00598 µM and the “apparent Kd” value under setting [2] turned out to be 0.00679 µM.
For the sequence “GCGUAAGAAUUAAUUGUGACUGACAGAAGGCAAUAGUAUGUGUCCGACAUGAGGAUCACCCAUGUUGAGGAUAUGUCUUGACGC”, the “apparent Kd” value by setting is: under setting [1], 0.00464 µM; under setting [2], 0.005 µM.
Regarding “GGGUACAUCGGAGGAUAUCAUGUAAAUACAUGAGGAUCACCCAUGUCGAUGGAGACAUCGGAGAUUGAGAAGGACGAUGUACCG”, the “apparent Kd” value was determined as 0.32 µM under setting [3] and 0.014 µM under setting [4].
Turning to “CGGCGGAAAGGAUAUGCAUUAAUAUCAAUAUGUGGGCCACGACAUGAGGAUCACCCAUGUAGAAGGUUCAGCCG”, the “apparent Kd” value reads like this: under setting [1], 0.0218 µM; under setting [2], 0.0168 µM.
Regarding “UUUAUUUUUAGAGGAUAUAUUGUGUGUGAGAGAAUAGAAGGCUAAACAUACAUGAACAUGAGGAUCACCCAUGUCACCCAUGUU”, the “apparent Kd” value by setting is: under setting [3], 0.0782 µM; under setting [4], 0.0549 µM.
Taken in the same sequence, the figures for “GUAGCUAUCGGAGGAUAUUCAUACCGGAAACGGACAUGAGGAUCACCCAUGUGGCGAAAGCCUUGGGAGAAGGUCGAUAGCUAC” were 0.308 µM and 0.0105 µM.
In the case of “CCUGAGUCAGGAUAUUGUACCAGUCUAAAACCAGACUGACCCAAGAAGGGACAUGAGGAUCACCCAUGUGAAAA”, the “apparent Kd” value is 0.0302 µM under setting [1] and 0.0255 µM under setting [2].
Take “UUAUAUAGGUAGGAUAUCGAUUUUAAUUAUUUUCGAGAAGGGUCAACAUGAGGAUCACCCAUGUCAGCAUGUAU”: the “apparent Kd” value under setting [1] was 0.0587 µM and the “apparent Kd” value under setting [2] worked out at 0.0491 µM.
Taken in the same sequence, the figures for “GGUACUCAAAGAGUACCAAUACGAACAUGAGGAUCACCCAUGUAGGAUAUGCUACUCAAAGAGUAGCAGAAGGACAUGCGCCUA” were 0.0182 µM and 0.106 µM.
In the case of “GUGGCGGCCACAGGAUAUACCCGCGGUAGCCUGGUAGAAGGGUGGUCUCUCAGUCACAACAUGAGGAUCACCCAUGUAGAAAUC”, the “apparent Kd” value by setting is: under setting [3], 0.0258 µM; under setting [4], 0.0355 µM.
Consider “GUUAAGGUAGGAUAUACGAUAAUAUAGGGUAGAUAUAUAACACAUGAGGAUCACCCAUGUAGAAGGACCAAGUG”, for which the “apparent Kd” value is, setting by setting: under setting [1], 0.0415 µM; under setting [2], 0.17 µM.
The matching figures for “AAACAAAGGUGGAAACGGGAACCACAUGAGGAUCACCCAUGUAAGGAUAUCGACCAGCGGUGCGGCGAGAAGGUACAUAGGAAC”: 0.0203 µM and 0.0297 µM.
For the sequence “CAGGGUAGAGGAUAUACGUAGGUACAGAUCUGUGUGAUCCUACAUGAGGAUCACCCAUGUAGAAGGCUAGCCUG”, the “apparent Kd” value under setting [1] was 0.356 µM and the “apparent Kd” value under setting [2] was found to be 0.0394 µM.
“AGCUAGUACCGAGGAUAUACGUACAUGAGGAUCACCCAUGUAUACAUGAAUUAAUGAGACUACAUGUAGAAGGCGGUACUAGCA”: the “apparent Kd” value was 0.0514 µM under setting [3] and 0.0143 µM under setting [4].
Take “GUAUCGUAUGUGAGGAUAUAUUUGUCCUUGGAUCUGUAGAAGGCACAUGAGGAUCACCCAUGUCCAAGUGGUCC”: the “apparent Kd” value under setting [1] came to 0.0276 µM and the “apparent Kd” value under setting [2] is 0.0277 µM.
On to “GCAUGAAAUGUGAGGAUAUACCUCUGGAUACAUAGGUAGAAGGCACAUGAGGAUCACCCAUGUCCUAAACAUGC”, for which the “apparent Kd” value runs as follows: under setting [1], 0.0347 µM; under setting [2], 0.0422 µM.
“GAGUCUCUAUUAGAACCGAUACGAACAUGAGGAUCACCCAUGUAGGAUAUGCUAAAAGUUGUGUUGCAGAAGGACAUUUAAUGC”: the “apparent Kd” value under setting [1] stood at 0.0112 µM and the “apparent Kd” value under setting [2] was found to be 0.0109 µM.
Regarding “GGCUCAUUGACAUUAAUGUGCAGACAGGAUAUCCACCGCGGUUCCUACAUGAGGAUCACCCAUGUGGAGAAGGGUCGCUAAUGG”, the “apparent Kd” value by setting is: under setting [1], 0.0161 µM; under setting [2], 0.0436 µM.
For “UCUACGUAAAUUCAUCAAUACAGAAAGGAUAUGAAAUACAUGAGGAUCACCCAUGUGCAUGGGAAUUAGAAGGUUCAAUUAACU”, the “apparent Kd” value runs as follows: under setting [1], 0.202 µM; under setting [2], 0.104 µM.
In the case of “GCUACAUAUAUUAAGUAUGAUUAACUAGAAGGUAGAUACAUGAGGAUCACCCAUGUUAAGAGUUCUAAGGAUAUAGUUUGUAGC”, the “apparent Kd” value under setting [3] stood at 0.113 µM and the “apparent Kd” value under setting [4] is 0.0566 µM.
“AUAUCUAUGUAAGGAUAUAGAUGGUAUACGCCUCCGACAUGAGGAUCACCCAUGUUAUAUUUUGUCUAGAAGGUACAUUGUCGG”: the “apparent Kd” value under setting [3] came out at 0.383 µM and the “apparent Kd” value under setting [4] was 0.305 µM.
For the sequence “GCCUGCUGGCGAGGAUAUUCUGUGAGGUUCCGGCUCGUGUCUGUUACAUGAGGAUCACCCAUGUGGGAGAAGGUGUCUGUGGCC”, the “apparent Kd” value under setting [1] stood at 0.00615 µM and the “apparent Kd” value under setting [2] amounted to 0.00613 µM.
With “CCUGUGUGAGGAUAUCUACGCCAUGUCUUUGACAUGGCGCAAGAGAAGGCACAUGAGGAUCACCCAUGUACUUC”, the “apparent Kd” value under setting [1] amounted to 0.0226 µM and the “apparent Kd” value under setting [2] was 0.135 µM.
Take “ACAUAUAUUCGAGGAUAUCGGUGAUAAAUUUUACGAGAAGGCGAUAAAAGAUAUAAUCUUAUAGACAUGAGGAUCACCCAUGUA”: the “apparent Kd” value is, setting by setting: under setting [3], 0.0273 µM; under setting [4], 0.0272 µM.
On to “GUGACGAAUGUAGGAUAUGCUGACCAAUGGUCAGCAGAAGGACAUGAGGAUCACCCAUGUCAUCCUUAUAAUGAAUAACGUCAC”, for which the “apparent Kd” value under setting [1] came to 0.0135 µM and the “apparent Kd” value under setting [2] was determined as 0.0186 µM.
The matching figures for “CCAACCGUAGGAUAUUCCAAGUCCGACAUGAGGAUCACCCAUGUGUUUCUCUGCGAUUUAGGAGAAGGGCGGUUGG”: 0.349 µM and 0.474 µM.
Taken in the same sequence, the figures for “CUCCUGUAAGGAUAUCUGACAAGUGACGAAAGUCACAGUUCAGAGAAGGUACAUGAGGAUCACCCAUGUAGAAC” were 0.0322 µM and 0.139 µM.
As for “UUAUUUAGGUAGGAUAUCGAUAUUAUUCCCUAUCGAGAAGGGUCUACAUGAGGAUCACCCAUGUUAGCAUGUUU”, the “apparent Kd” value runs as follows: under setting [1], 0.0223 µM; under setting [2], 0.0222 µM.
With “GCUGCUAUCGCAGGAUAUUACAUGGGAAAUAAAACAUGAGGAUCACCCAUGUAAAAUAUCGUAAAUAAGAAGGGCGAUAGCAGC”, the “apparent Kd” value was determined as 0.0846 µM under setting [3] and 1.18 µM under setting [4].
As for “UAGUGAUUGCAAGGAUAUGCUUAUGUUUAAUUUUAUUUAUUAUCUAACAUGAGGAUCACCCAUGUGCAGAAGGUGCUUGAUUUG”, the “apparent Kd” value runs as follows: under setting [3], 0.0634 µM; under setting [4], 0.0534 µM.
